Source: ChEMBL document CHEMBL4513216, “Probing the Open Global Health Chemical Diversity Library for Multistage-Active Starting Points for Next-Generation Antimalarials” (ACS Infect Dis, 2020)

Test: Toxicity liver stage against HepG2, at 10uM
Type: cell-based
Parameters: test concentration 10 uM, cell line HepG2-A16-CD81EGFP
Details: human, HepG2-A16-CD81EGFP cells; read-out: INHIBITION
In short: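 Uninfected HepG2-A16-CD81EGFP cells, 3 × 10^3 per well, 1536-well, plated on prespotted compound at 10 μM final, parasite-free screening media added to match infected plates; puromycin 10 μM positive, DMSO 0.5% negative; run in parallel with 48 h PbLuc assay at 37 °C, 5% CO2; viability by CellTiter-Glo luminescence, normalized to controls.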

SMILES: CC[S+]([O-])CCc1nc(CC(C)C)nn1-c1ccc2c(c1)OCCO2 (centres undefined)
- cytotoxicity at 10 µM: 4.24%

SMILES: COCCc1ncc(CN2C[C@H](C3CC3)[C@@H](N)C2)cn1
- cytotoxicity at 10 µM: -42%

SMILES: CN1C(=O)C(c2ccccc2)CC12CCN(CCN)CC2 (centres undefined)
- cytotoxicity at 10 µM: 8.67%

SMILES: CCCc1nc(CN(CC)C(=O)c2ccc3[nH]cnc3c2)no1
- cytotoxicity at 10 µM: 3.98%

SMILES: C=C(C)COc1cccc(CNC(CC(C)C)c2ncnn2C)c1 (centres undefined)
- cytotoxicity at 10 µM: 1.16%

SMILES: CCC(C)N(Cc1cnc(NC(C)C)nc1)Cc1ccsc1 (centres undefined)
- cytotoxicity at 10 µM: 3.84%

SMILES: C[C@@H]1CN(C(=O)c2cc(Cn3cnc4ccccc43)on2)C[C@H](C)O1
- cytotoxicity at 10 µM: 1.69%

SMILES: Cc1cccc2[nH]c(C3CCN(C(=O)c4ccc[nH]4)CC3)nc12
- cytotoxicity at 10 µM: 6.01%

SMILES: CCC[C@H]1CN(S(C)(=O)=O)C[C@@H]1NC(=O)Cc1ccc(F)cc1C
- cytotoxicity at 10 µM: -7.13%

SMILES: CC(=O)NCCC(=O)N(C/C=C/c1ccccc1)CCO
- cytotoxicity at 10 µM: 4.1%

SMILES: O=C(CCNCc1cc(O)c2cc(F)ccc2n1)N1CCCC1
- cytotoxicity at 10 µM: -49.3%

SMILES: CCc1ncc2c(n1)CN(C(=O)CNC(=O)c1ccccc1)C2
- cytotoxicity at 10 µM: 2.41%

SMILES: CNC(=O)[C@@H]1C[C@H](n2cc(-c3ccc(Cl)cc3)nn2)CN1
- cytotoxicity at 10 µM: 5.89%

SMILES: CC(O)c1cn(CC2CCN(C(=O)c3cscn3)CC2)nn1 (centres undefined)
- cytotoxicity at 10 µM: 1.83%

SMILES: Cc1nn(C)cc1-c1ccnc(N(C)Cc2ccc(F)cc2)n1
- cytotoxicity at 10 µM: -3.85%

SMILES: COCCNc1cc(-c2ccccc2C(=O)O)c2cc[nH]c2n1
- cytotoxicity at 10 µM: 2.13%

SMILES: CNc1ccnc(N2C[C@@H](C)[C@](O)(C3CCC3)C2)n1
- cytotoxicity at 10 µM: -10.1%

SMILES: CN(C)c1ncnc2c1CCN(S(=O)(=O)c1ccccc1C(F)(F)F)C2
- cytotoxicity at 10 µM: 21.3%

SMILES: Cc1nc(-c2cccc(N3CCC(N4CCCC4)CC3)c2)cs1
- cytotoxicity at 10 µM: -17.2%

SMILES: COc1ccc([C@@H]2CN(Cc3cccnc3N)C[C@H]2N(C)C)cc1
- cytotoxicity at 10 µM: 1.54%

SMILES: OC1(CN2CCCCC2)CCN(Cc2c[nH]c(CC3CCCC3)n2)C1 (centres undefined)
- cytotoxicity at 10 µM: -13%

SMILES: CCn1ccnc1CN1CCC(Oc2ccccc2F)(C(=O)O)CC1
- cytotoxicity at 10 µM: 6.84%

SMILES: CCCc1nnc(N2CCN(c3cccc(C)c3C)CC2)o1
- cytotoxicity at 10 µM: 9.59%

SMILES: Cc1c(C2CCOC(C)(C)C2)nc(N)c(C#N)c1-c1ccc(O)cc1 (centres undefined)
- cytotoxicity at 10 µM: 22.8%

SMILES: O=C1CC(C(=O)O)C2(CCN(C(=O)NCc3ccc(Cl)cc3)CC2)N1 (centres undefined)
- cytotoxicity at 10 µM: 7.66%

SMILES: Cc1ncnc(NCc2cc3n(n2)CCCN(S(C)(=O)=O)C3)c1C
- cytotoxicity at 10 µM: -8.42%

SMILES: CC(=O)Nc1ccc(CNC2CC(=O)N(Cc3cccc(F)c3)C2)cc1 (centres undefined)
- cytotoxicity at 10 µM: -6.98%

SMILES: CCOCCn1nc(C)cc1C(=O)N1CC[C@](C)(O)[C@H](C)C1
- cytotoxicity at 10 µM: -6.34%

SMILES: NC(=O)COc1cccc(C(=O)Nc2cnc3n2CCCC3)c1
- cytotoxicity at 10 µM: 18.2%

SMILES: O=C1O[C@@H]2CN(Cc3cccc(F)c3)C[C@@H]2N1CCCN1CCOCC1
- cytotoxicity at 10 µM: -9.9%

SMILES: Cc1nc(N)cc(C2CN(C(=O)c3ccn(C)n3)CCO2)n1 (centres undefined)
- cytotoxicity at 10 µM: 0.0241%

SMILES: C=Cn1ncc(CN2C[C@@H]3CCCN3C[C@H]2CCSC)c1C
- cytotoxicity at 10 µM: -4.12%

SMILES: Cc1ccccc1OCCN1CCN(Cc2cnn(CCO)c2)CC1
- cytotoxicity at 10 µM: -17.9%

SMILES: CCC(=O)N1CCN(C(=O)NCCOc2ccc3c(c2)CCC3)CC1
- cytotoxicity at 10 µM: -7.57%

SMILES: CCN(CC1CCOC1)C(=O)c1cccnc1N1CCOCC1 (centres undefined)
- cytotoxicity at 10 µM: -10.8%

SMILES: CC(NC(=O)NCCCn1ccnc1)c1ccc2c(c1)OCCCO2 (centres undefined)
- cytotoxicity at 10 µM: -15.1%

SMILES: CC(NC(=O)NCCCN1CCCCCC1)c1nncn1C (centres undefined)
- cytotoxicity at 10 µM: -7.1%

SMILES: CS(=O)(=O)N1CCC(C(=O)NCCNc2ncccn2)CC1
- cytotoxicity at 10 µM: -8.11%

SMILES: CCNc1cc2c(nn1)CCN(C(=O)c1ccc3cc[nH]c3c1)C2
- cytotoxicity at 10 µM: -6.95%

SMILES: Cc1nn(C)c(N2CCOCC2)c1CNCc1nccs1
- cytotoxicity at 10 µM: -6.33%

SMILES: O=C(N1CCC(Nc2cccnn2)CC1)C1(c2ccc(F)cc2)CC1
- cytotoxicity at 10 µM: -12.8%

SMILES: CCn1c(C)cc(C(=O)N2CCCC(c3nc(C)no3)C2)c1C (centres undefined)
- cytotoxicity at 10 µM: -3.39%

SMILES: Cc1ccc(CN(CCCN2CCOCC2)Cc2cnn(C)c2)o1
- cytotoxicity at 10 µM: -1.06%

SMILES: O=C(C1CCOCC1)N1CCO[C@H]2[C@H](Oc3ccccn3)CC[C@@H]21
- cytotoxicity at 10 µM: -99.6%

SMILES: CN(C)CCN1CCOCC2(CCCN(C(=O)c3ccoc3)C2)C1 (centres undefined)
- cytotoxicity at 10 µM: 4.87%

SMILES: CCC1=N[C@@]2(CC[C@@H]3CN(CC4CC4)C[C@@H]32)C(=O)N1CC1CC1
- cytotoxicity at 10 µM: 5.39%

SMILES: O=C(C1=CCCC1)N1CCO[C@H]2[C@@H](Oc3ccccn3)CC[C@@H]21
- cytotoxicity at 10 µM: 0.179%

SMILES: Cc1cccc(CN2CC3(CCN(C(=O)N(C)C)CC3)OCC2=O)n1
- cytotoxicity at 10 µM: -3.88%

SMILES: CCc1ncnc2c1CCN(CC(=O)N(C)C)CC2
- cytotoxicity at 10 µM: -106%

SMILES: Cc1cccc(CN2CCC3(CC2)CN(c2cccnc2)C(=O)CO3)n1
- cytotoxicity at 10 µM: -96.1%

SMILES: Cc1noc(C)c1CN1CCO[C@H]2CNC[C@H]21
- cytotoxicity at 10 µM: 5.4%

SMILES: O=C(NCc1cccs1)[C@@H]1CC[C@@H]2[C@@H](CCN2CC2CCC2)O1
- cytotoxicity at 10 µM: -10.2%

SMILES: Cc1noc([C@@H]2C[C@H]3OCC[C@H]3N(S(=O)(=O)c3cccnc3)C2)n1
- cytotoxicity at 10 µM: -12.5%

SMILES: O=C(Nc1ccccc1)[C@H]1C[C@H]2CN(S(=O)(=O)C3CC3)C[C@@H]1O2
- cytotoxicity at 10 µM: 4.44%
